Results from ChEMBL document CHEMBL5058577, “EUbOPEN Chemogenomics Library 2 (Multiplex)” (2022).

Test system: U2OS
Assay: Multiplex assay against U2OS
Type: toxicity, cell-based
Details: human
Procedure, shortened: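 Live cells were stained at seeding with Hoechst33342, BioTracker Green Microtubule Cytoskeleton Dye, MitoTracker Red and Annexin V Alexa Fluor 680, then imaged on a CQ1 microscope at 37°C and 5% CO2 after compound addition. CellPathfinder machine-learning gating split cells into Hoechst high-intensity objects or normal cells. Normal cells were split into healthy, pyknosed or fragmented nuclei, and pyknosed cells into mitotic or apoptotic. Tubulin, mitochondrial-mass and membrane-permeability phenotypes are per cents of healthy-nucleus cells.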

[1] = 12 h, 1 µM, compound concentration 1 uM, replicate 1
[2] = 12 h, 1 µM, compound concentration 1 uM, replicate 2
[3] = 12 h, 10 µM, compound concentration 10 uM, replicate 1
[4] = 12 h, 10 µM, compound concentration 10 uM, replicate 2
[5] = 24 h, 1 µM, compound concentration 1 uM, replicate 1
[6] = 24 h, 1 µM, compound concentration 1 uM, replicate 2
[7] = 24 h, 10 µM, compound concentration 10 uM, replicate 1
[8] = 24 h, 10 µM, compound concentration 10 uM, replicate 2
[9] = 48 h, 1 µM, compound concentration 1 uM, replicate 1
[10] = 48 h, 1 µM, compound concentration 1 uM, replicate 2
[11] = 48 h, 10 µM, compound concentration 10 uM, replicate 1
[12] = 48 h, 10 µM, compound concentration 10 uM, replicate 2

SMILES: C=CCN1C[C@H](C(=O)N(CCCN(C)C)C(=O)NCC)C[C@@H]2c3cccc4[nH]cc(c34)C[C@H]21 [CABERGOLINE]
- Population Apoptotic (%) [1]: 86%
- Population Fragmented Nuclei (%) [1]: 13%
- Population Healthy Nuclei (%) [1]: 72%
- Population Hoechst High Intensity Objects (%) [1]: 2%
- Population Membrane Permeable-Phenotype (%) [1]: 3%
- Population Mitochondria Different-Phenotype (%) [1]: 1%
- Population Mitotic Cells (%) [1]: 13%
- Population Normal (%) [1]: 97%
- Population Pyknosed Nuclei (%) [1]: 13%
- Population Tubulin-Different-Phenotype (%) [1]: 1%
- Total Cell Count [1]: 228
- Population Apoptotic (%) [2]: 57%
- Population Fragmented Nuclei (%) [2]: 9%
- Population Healthy Nuclei (%) [2]: 84%
- Population Hoechst High Intensity Objects (%) [2]: 3%
- Population Membrane Permeable-Phenotype (%) [2]: 8%
- Population Mitochondria Different-Phenotype (%) [2]: 4%
- Population Mitotic Cells (%) [2]: 42%
- Population Normal (%) [2]: 96%
- Population Pyknosed Nuclei (%) [2]: 5%
- Population Tubulin-Different-Phenotype (%) [2]: 5%
- Total Cell Count [2]: 129
- Population Apoptotic (%) [3]: 69%
- Population Fragmented Nuclei (%) [3]: 35%
- Population Healthy Nuclei (%) [3]: 52%
- Population Hoechst High Intensity Objects (%) [3]: 3%
- Population Membrane Permeable-Phenotype (%) [3]: 15%
- Population Mitochondria Different-Phenotype (%) [3]: 9%
- Population Mitotic Cells (%) [3]: 30%
- Population Normal (%) [3]: 96%
- Population Pyknosed Nuclei (%) [3]: 11%
- Population Tubulin-Different-Phenotype (%) [3]: 11%
- Total Cell Count [3]: 228
- Population Apoptotic (%) [4]: 64%
- Population Fragmented Nuclei (%) [4]: 17%
- Population Healthy Nuclei (%) [4]: 70%
- Population Hoechst High Intensity Objects (%) [4]: 2%
- Population Membrane Permeable-Phenotype (%) [4]: 13%
- Population Mitochondria Different-Phenotype (%) [4]: 21%
- Population Mitotic Cells (%) [4]: 35%
- Population Normal (%) [4]: 97%
- Population Pyknosed Nuclei (%) [4]: 12%
- Population Tubulin-Different-Phenotype (%) [4]: 9%
- Total Cell Count [4]: 143
- Population Apoptotic (%) [5]: 82%
- Population Fragmented Nuclei (%) [5]: 15%
- Population Healthy Nuclei (%) [5]: 74%
- Population Hoechst High Intensity Objects (%) [5]: 3%
- Population Membrane Permeable-Phenotype (%) [5]: 1%
- Population Mitochondria Different-Phenotype (%) [5]: 1%
- Population Mitotic Cells (%) [5]: 17%
- Population Normal (%) [5]: 96%
- Population Pyknosed Nuclei (%) [5]: 10%
- Population Tubulin-Different-Phenotype (%) [5]: 0%
- Total Cell Count [5]: 295
- Population Apoptotic (%) [6]: 64%
- Population Fragmented Nuclei (%) [6]: 7%
- Population Healthy Nuclei (%) [6]: 83%
- Population Hoechst High Intensity Objects (%) [6]: 1%
- Population Membrane Permeable-Phenotype (%) [6]: 9%
- Population Mitochondria Different-Phenotype (%) [6]: 4%
- Population Mitotic Cells (%) [6]: 35%
- Population Normal (%) [6]: 98%
- Population Pyknosed Nuclei (%) [6]: 8%
- Population Tubulin-Different-Phenotype (%) [6]: 6%
- Total Cell Count [6]: 162
- Population Apoptotic (%) [7]: 65%
- Population Fragmented Nuclei (%) [7]: 33%
- Population Healthy Nuclei (%) [7]: 54%
- Population Hoechst High Intensity Objects (%) [7]: 3%
- Population Membrane Permeable-Phenotype (%) [7]: 10%
- Population Mitochondria Different-Phenotype (%) [7]: 5%
- Population Mitotic Cells (%) [7]: 34%
- Population Normal (%) [7]: 96%
- Population Pyknosed Nuclei (%) [7]: 11%
- Population Tubulin-Different-Phenotype (%) [7]: 4%
- Total Cell Count [7]: 228
- Population Apoptotic (%) [8]: 88%
- Population Fragmented Nuclei (%) [8]: 14%
- Population Healthy Nuclei (%) [8]: 75%
- Population Hoechst High Intensity Objects (%) [8]: 2%
- Population Membrane Permeable-Phenotype (%) [8]: 13%
- Population Mitochondria Different-Phenotype (%) [8]: 12%
- Population Mitotic Cells (%) [8]: 11%
- Population Normal (%) [8]: 97%
- Population Pyknosed Nuclei (%) [8]: 10%
- Population Tubulin-Different-Phenotype (%) [8]: 10%
- Total Cell Count [8]: 165
- Population Apoptotic (%) [9]: 88%
- Population Fragmented Nuclei (%) [9]: 13%
- Population Healthy Nuclei (%) [9]: 77%
- Population Hoechst High Intensity Objects (%) [9]: 2%
- Population Membrane Permeable-Phenotype (%) [9]: 5%
- Population Mitochondria Different-Phenotype (%) [9]: 1%
- Population Mitotic Cells (%) [9]: 11%
- Population Normal (%) [9]: 97%
- Population Pyknosed Nuclei (%) [9]: 8%
- Population Tubulin-Different-Phenotype (%) [9]: 3%
- Total Cell Count [9]: 405
- Population Apoptotic (%) [10]: 93%
- Population Healthy Nuclei (%) [10]: 73%
- Population Hoechst High Intensity Objects (%) [10]: 3%
- Population Membrane Permeable-Phenotype (%) [10]: 4%
- Population Mitochondria Different-Phenotype (%) [10]: 4%
- Population Mitotic Cells (%) [10]: 6%
- Population Normal (%) [10]: 96%
- Population Pyknosed Nuclei (%) [10]: 13%
- Total Cell Count [10]: 221
- Population Apoptotic (%) [11]: 86%
- Population Fragmented Nuclei (%) [11]: 30%
- Population Healthy Nuclei (%) [11]: 57%
- Population Hoechst High Intensity Objects (%) [11]: 3%
- Population Membrane Permeable-Phenotype (%) [11]: 7%
- Population Mitochondria Different-Phenotype (%) [11]: 1%
- Population Mitotic Cells (%) [11]: 13%
- Population Normal (%) [11]: 96%
- Population Pyknosed Nuclei (%) [11]: 12%
- Population Tubulin-Different-Phenotype (%) [11]: 3%
- Total Cell Count [11]: 303
- Population Apoptotic (%) [12]: 87%
- Population Fragmented Nuclei (%) [12]: 13%
- Population Healthy Nuclei (%) [12]: 66%
- Population Hoechst High Intensity Objects (%) [12]: 4%
- Population Membrane Permeable-Phenotype (%) [12]: 9%
- Population Mitochondria Different-Phenotype (%) [12]: 9%
- Population Mitotic Cells (%) [12]: 12%
- Population Normal (%) [12]: 95%
- Population Pyknosed Nuclei (%) [12]: 20%
- Population Tubulin-Different-Phenotype (%) [12]: 5%
- Total Cell Count [12]: 206
